Experimental data published in ChEMBL document CHEMBL4689842, “EUbOPEN Chemogenomics Library wave 1” (2021).

System: U2OS
Test: Multiplex assay against U2OS
Assay type: toxicity, cell-based
Settings: human
Outline: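 Hoechst33342, BioTracker Green Microtubule Cytoskeleton Dye, MitoTracker Red and Annexin V Alexa Fluor 680 were added to live cells at seeding, and imaging on a CQ1 microscope at 37°C and 5% CO2 followed compound addition. Gating by CellPathfinder machine learning separated cells into Hoechst high-intensity objects or normal cells, then normal cells into healthy, pyknosed or fragmented nuclei, then pyknosed cells into mitotic or apoptotic. Per cents of healthy-nucleus cells are reported for the tubulin, mitochondrial-mass and membrane-permeability phenotypes.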

[1] = 12 h, 1 µM, compound concentration 1 uM, replicate 1
[2] = 12 h, 1 µM, compound concentration 1 uM, replicate 2
[3] = 12 h, 10 µM, compound concentration 10 uM, replicate 1
[4] = 12 h, 10 µM, compound concentration 10 uM, replicate 2
[5] = 24 h, 1 µM, compound concentration 1 uM, replicate 1
[6] = 24 h, 1 µM, compound concentration 1 uM, replicate 2
[7] = 24 h, 10 µM, compound concentration 10 uM, replicate 1
[8] = 24 h, 10 µM, compound concentration 10 uM, replicate 2
[9] = 48 h, 1 µM, compound concentration 1 uM, replicate 1
[10] = 48 h, 1 µM, compound concentration 1 uM, replicate 2
[11] = 48 h, 10 µM, compound concentration 10 uM, replicate 1
[12] = 48 h, 10 µM, compound concentration 10 uM, replicate 2

## C[C@]12CC[C@@H]3c4ccc(O)cc4CC[C@H]3[C@@H]1CC[C@@H]2O [ESTRADIOL]
[1]
  Population Apoptotic (%): 11%
  Population Fragmented Nuclei (%): 8%
  Population Healthy Nuclei (%): 82%
  Population Hoechst High Intensity Objects (%): 7%
  Population Membrane Permeable-Phenotype (%): 10%
  Population Mitochondria Different-Phenotype (%): 9%
  Population Mitotic Cells (%): 88%
  Population Normal (%): 92%
  Population Pyknosed Nuclei (%): 8%
  Population Tubulin-Different-Phenotype (%): 12%
  Total Cell Count: 138
[2]
  Population Apoptotic (%): 50%
  Population Healthy Nuclei (%): 86%
  Population Hoechst High Intensity Objects (%): 5%
  Population Membrane Permeable-Phenotype (%): 4%
  Population Mitochondria Different-Phenotype (%): 8%
  Population Mitotic Cells (%): 50%
  Population Normal (%): 94%
  Population Pyknosed Nuclei (%): 5%
  Population Tubulin-Different-Phenotype (%): 14%
  Total Cell Count: 80
[3]
  Population Apoptotic (%): 30%
  Population Fragmented Nuclei (%): 5%
  Population Healthy Nuclei (%): 82%
  Population Hoechst High Intensity Objects (%): 4%
  Population Membrane Permeable-Phenotype (%): 6%
  Population Mitochondria Different-Phenotype (%): 7%
  Population Mitotic Cells (%): 70%
  Population Normal (%): 95%
  Population Pyknosed Nuclei (%): 11%
  Population Tubulin-Different-Phenotype (%): 14%
  Total Cell Count: 113
[4]
  Population Apoptotic (%): 25%
  Population Fragmented Nuclei (%): 9%
  Population Healthy Nuclei (%): 77%
  Population Hoechst High Intensity Objects (%): 8%
  Population Membrane Permeable-Phenotype (%): 4%
  Population Mitochondria Different-Phenotype (%): 12%
  Population Mitotic Cells (%): 75%
  Population Normal (%): 91%
  Population Pyknosed Nuclei (%): 12%
  Population Tubulin-Different-Phenotype (%): 25%
  Total Cell Count: 76
[5]
  Population Apoptotic (%): 0%
  Population Fragmented Nuclei (%): 7%
  Population Healthy Nuclei (%): 87%
  Population Hoechst High Intensity Objects (%): 5%
  Population Membrane Permeable-Phenotype (%): 6%
  Population Mitochondria Different-Phenotype (%): 6%
  Population Mitotic Cells (%): 100%
  Population Normal (%): 94%
  Population Pyknosed Nuclei (%): 5%
  Population Tubulin-Different-Phenotype (%): 15%
  Total Cell Count: 140
[6]
  Population Apoptotic (%): 50%
  Population Fragmented Nuclei (%): 4%
  Population Healthy Nuclei (%): 89%
  Population Hoechst High Intensity Objects (%): 3%
  Population Membrane Permeable-Phenotype (%): 4%
  Population Mitochondria Different-Phenotype (%): 9%
  Population Mitotic Cells (%): 50%
  Population Normal (%): 96%
  Population Pyknosed Nuclei (%): 6%
  Population Tubulin-Different-Phenotype (%): 14%
  Total Cell Count: 82
[7]
  Population Apoptotic (%): 21%
  Population Fragmented Nuclei (%): 7%
  Population Healthy Nuclei (%): 79%
  Population Membrane Permeable-Phenotype (%): 2%
  Population Mitotic Cells (%): 78%
  Population Pyknosed Nuclei (%): 12%
  Population Tubulin-Different-Phenotype (%): 12%
  Total Cell Count: 140
[8]
  Population Apoptotic (%): 30%
  Population Fragmented Nuclei (%): 18%
  Population Healthy Nuclei (%): 68%
  Population Hoechst High Intensity Objects (%): 3%
  Population Membrane Permeable-Phenotype (%): 5%
  Population Mitochondria Different-Phenotype (%): 11%
  Population Mitotic Cells (%): 70%
  Population Normal (%): 96%
  Population Pyknosed Nuclei (%): 13%
  Population Tubulin-Different-Phenotype (%): 43%
[9]
  Population Apoptotic (%): 31%
  Population Hoechst High Intensity Objects (%): 1%
  Population Membrane Permeable-Phenotype (%): 2%
  Population Mitotic Cells (%): 68%
  Population Normal (%): 98%
  Population Tubulin-Different-Phenotype (%): 15%
  Total Cell Count: 138
[10]
  Population Apoptotic (%): 18%
  Population Fragmented Nuclei (%): 5%
  Population Healthy Nuclei (%): 86%
  Population Hoechst High Intensity Objects (%): 2%
  Population Membrane Permeable-Phenotype (%): 12%
  Population Mitochondria Different-Phenotype (%): 14%
  Population Mitotic Cells (%): 81%
  Population Normal (%): 97%
  Population Pyknosed Nuclei (%): 7%
  Population Tubulin-Different-Phenotype (%): 17%
  Total Cell Count: 90
[11]
  Population Apoptotic (%): 34%
  Population Fragmented Nuclei (%): 8%
  Population Healthy Nuclei (%): 81%
  Population Membrane Permeable-Phenotype (%): 2%
  Population Mitochondria Different-Phenotype (%): 19%
  Population Mitotic Cells (%): 65%
  Population Tubulin-Different-Phenotype (%): 12%
[12]
  Population Apoptotic (%): 72%
  Population Fragmented Nuclei (%): 13%
  Population Healthy Nuclei (%): 76%
  Population Hoechst High Intensity Objects (%): 2%
  Population Membrane Permeable-Phenotype (%): 17%
  Population Mitochondria Different-Phenotype (%): 13%
  Population Mitotic Cells (%): 27%
  Population Normal (%): 97%
  Population Pyknosed Nuclei (%): 10%
  Population Tubulin-Different-Phenotype (%): 57%
  Total Cell Count: 157
